Test results published in ChEMBL document CHEMBL1165950, “Design and synthesis of new potent anticancer pyrazoles with high FLT3 kinase inhibitory selectivity” (Bioorg Med Chem, 2010).

Key:
Type in all cases: functional
SF-539 = test: Cytotoxicity against human SF539 cells assessed as cell growth at 10 uM; details: read-out: Activity
Method in brief: (§1)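 NCI-60 screen: cells grown in RPMI 1640 with 5% FBS and 2 mM L-glutamine, plated at 5000–40,000 cells/well according to doubling time, and preincubated 24 h at 37 °C, 5% CO2. The single 10 µM dose (DMSO stock) was added, then incubated 48 h. Cells were TCA-fixed and stained with 0.4% SRB, read at 515 nm, and growth % calculated against time-zero and control plates.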

SNB-19 = test: Cytotoxicity against human SNB19 cells assessed as cell growth at 10 uM; details: read-out: Activity; method in brief: as §1
SNB-75 = test: Cytotoxicity against human SNB75 cells assessed as cell growth at 10 uM; details: read-out: Activity; method in brief: as §1
U-251 = test: Cytotoxicity against human U251 cells assessed as cell growth at 10 uM; details: read-out: Activity; method in brief: as §1
LOX IMVI = test: Cytotoxicity against human LOXIMVI cells assessed as cell growth at 10 uM; details: read-out: Activity; method in brief: as §1
Malme-3M = test: Cytotoxicity against human MALME-3M cells assessed as cell growth at 10 uM; details: read-out: Activity; method in brief: as §1
M14 = test: Cytotoxicity against human M14 cells assessed as cell growth at 10 uM; details: read-out: Activity; method in brief: as §1
MDA-MB-435 = test: Cytotoxicity against human MDA-MB-435 cells assessed as cell growth at 10 uM; details: read-out: Activity; method in brief: as §1
SK-MEL-2 = test: Cytotoxicity against human SK-MEL-2 cells assessed as cell growth at 10 uM; details: read-out: Activity; method in brief: as §1
SK-MEL-28 = test: Cytotoxicity against human SK-MEL-28 cells assessed as cell growth at 10 uM; details: read-out: Activity; method in brief: as §1
SK-MEL-5 = test: Cytotoxicity against human SK-MEL-5 cells assessed as cell growth at 10 uM; details: read-out: Activity; method in brief: as §1
UACC-257 = test: Cytotoxicity against human UACC257 cells assessed as cell growth at 10 uM; details: read-out: Activity; method in brief: as §1
UACC-62 = test: Cytotoxicity against human UACC62 cells assessed as cell growth at 10 uM; details: read-out: Activity; method in brief: as §1
IGROV-1 = test: Cytotoxicity against human IGROV1 cells assessed as cell growth at 10 uM; details: read-out: Activity
Method in brief: (§2)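 Single-dose NCI-60 screen at 10 µM. Cells were grown in RPMI 1640 with 5% FBS and 2 mM L-glutamine, then treated for 48 h at 37 °C. Protein was measured by SRB staining with absorbance at 515 nm. Percentage growth was recorded, and inhibition percentage was calculated as 100 minus growth percentage.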

OVCAR-3 = test: Cytotoxicity against human OVCAR-3 cells assessed as cell growth at 10 uM; details: read-out: Activity; method in brief: as §1
OVCAR-4 = test: Cytotoxicity against human OVCAR4 cells assessed as cell growth at 10 uM; details: read-out: Activity; method in brief: as §1
OVCAR-5 = test: Cytotoxicity against human OVCAR5 cells assessed as cell growth at 10 uM; details: read-out: Activity; method in brief: as §1
OVCAR-8 = test: Cytotoxicity against human OVCAR8 cells assessed as cell growth at 10 uM; details: read-out: Activity; method in brief: as §1
NCI/ADR-RES = test: Cytotoxicity against human NCI/ADR-RES cells assessed as cell growth at 10 uM; details: read-out: Activity; method in brief: as §1
SK-OV-3 = test: Cytotoxicity against human SKOV3 cells assessed as cell growth at 10 uM; details: read-out: Activity; method in brief: as §1
786-0 = test: Cytotoxicity against human 786-0 cells assessed as cell growth at 10 uM; details: read-out: Activity; method in brief: as §2
A498 = test: Cytotoxicity against human A498 cells assessed as cell growth at 10 uM; details: read-out: Activity; method in brief: as §2
ACHN = test: Cytotoxicity against human ACHN cells assessed as cell growth at 10 uM; details: read-out: Activity; method in brief: as §2
CAKI-1 = test: Cytotoxicity against human Caki1 cells assessed as cell growth at 10 uM; details: read-out: Activity; method in brief: as §2
RXF 393 = test: Cytotoxicity against human RXF393 cells assessed as cell growth at 10 uM; details: read-out: Activity; method in brief: as §1
SN12C = test: Cytotoxicity against human SN12C cells assessed as cell growth at 10 uM; details: read-out: Activity; method in brief: as §1
TK-10 = test: Cytotoxicity against human TK10 cells assessed as cell growth at 10 uM; details: read-out: Activity; method in brief: as §1
UO-31 = test: Cytotoxicity against human UO31 cells assessed as cell growth at 10 uM; details: read-out: Activity; method in brief: as §1
PC-3 = test: Cytotoxicity against human PC3 cells assessed as cell growth at 10 uM; details: read-out: Activity; method in brief: as §1
DU-145 = test: Cytotoxicity against human DU145 cells assessed as cell growth at 10 uM; details: read-out: Activity; method in brief: as §2
MCF7 = test: Cytotoxicity against human MCF7 cells assessed as cell growth at 10 uM; details: read-out: Activity; method in brief: as §1
MDA-MB-231 = test: Cytotoxicity against human MDA-MB-231 cells assessed as cell growth at 10 uM; details: read-out: Activity; method in brief: as §1
[1] = Cytotoxicity against human Hs 578T cells assessed as cell growth at 10 uM; details: read-out: Activity; method in brief: as §2
BT-549 = test: Cytotoxicity against human BT549 cells assessed as cell growth at 10 uM; details: read-out: Activity; method in brief: as §2
T47D = test: Cytotoxicity against human T47D cells assessed as cell growth at 10 uM; details: read-out: Activity; method in brief: as §1
MDA-MB-468 = test: Cytotoxicity against human MDA-MB-468 cells assessed as cell growth at 10 uM; details: read-out: Activity; method in brief: as §1
[2] = Growth inhibition of human NCI60 cells at 10 uM after 48 hrs by sulforhodamine B assay relative to control; details: NCI60, 48 h, read-out: GI
Method in brief: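 Single-dose NCI screen at 10 µM across the 60-line panel, 48 h exposure at 37 °C after a 24 h preincubation. Adherent cells were fixed with cold TCA and stained with 0.4% SRB, and absorbance was read at 515 nm. Inhibition % was taken as 100 minus growth %, and the mean across all lines was reported.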

CCRF-CEM = test: Cytotoxicity against human CCRF-CEM cells assessed as cell growth at 10 uM; details: read-out: Activity; method in brief: as §2
HL-60(TB) = test: Cytotoxicity against human HL-60(TB) cells assessed as cell growth at 10 uM; details: read-out: Activity
Method in brief: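 NCI 60-cell panel screen at a single concentration of 10 µM. Cells are grown in RPMI 1640 with 5% FBS and 2 mM L-glutamine and read by SRB protein staining at 515 nm. Percent growth is measured relative to time-zero and untreated controls; inhibition % is 100 minus growth %.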

K562 = test: Cytotoxicity against human K562 cells assessed as cell growth at 10 uM; details: read-out: Activity; method in brief: as §2
MOLT-4 = test: Cytotoxicity against human MOLT4 cells assessed as cell growth at 10 uM; details: read-out: Activity; method in brief: as §1
[3] = Cytotoxicity against human […] cells assessed as cell growth at 10 uM; details: read-out: Activity; method in brief: as §1
SR = test: Cytotoxicity against human SR cells assessed as cell growth at 10 uM; details: read-out: Activity; method in brief: as §1
A549 = test: Cytotoxicity against human A549 cells assessed as cell growth at 10 uM; details: read-out: Activity; method in brief: as §2
EKVX = test: Cytotoxicity against human EKVX cells assessed as cell growth at 10 uM; details: read-out: Activity; method in brief: as §2
HOP-62 = test: Cytotoxicity against human HOP62 cells assessed as cell growth at 10 uM; details: read-out: Activity; method in brief: as §2
HOP-92 = test: Cytotoxicity against human HOP92 cells assessed as cell growth at 10 uM; details: read-out: Activity; method in brief: as §2
NCI-H226 = test: Cytotoxicity against human NCI-H226 cells assessed as cell growth at 10 uM; details: read-out: Activity; method in brief: as §1
NCI-H23 = test: Cytotoxicity against human NCI-H23 cells assessed as cell growth at 10 uM; details: read-out: Activity; method in brief: as §1
NCI-H322M = test: Cytotoxicity against human NCI-H322M cells assessed as cell growth at 10 uM; details: read-out: Activity; method in brief: as §1
NCI-H460 = test: Cytotoxicity against human NCI-H460 cells assessed as cell growth at 10 uM; details: read-out: Activity; method in brief: as §1
NCI-H522 = test: Cytotoxicity against human NCI-H522 cells assessed as cell growth at 10 uM; details: read-out: Activity; method in brief: as §1
COLO 205 = test: Cytotoxicity against human COLO205 cells assessed as cell growth at 10 uM; details: read-out: Activity; method in brief: as §2
HCC 2998 = test: Cytotoxicity against human HCC2998 cells assessed as cell growth at 10 uM; details: read-out: Activity; method in brief: as §2
HCT-116 = test: Cytotoxicity against human HCT116 cells assessed as cell growth at 10 uM; details: read-out: Activity; method in brief: as §2
HCT-15 = test: Cytotoxicity against human HCT15 cells assessed as cell growth at 10 uM; details: read-out: Activity; method in brief: as §2
HT-29 = test: Cytotoxicity against human HT-29 cells assessed as cell growth at 10 uM; details: read-out: Activity; method in brief: as §2
KM12 = test: Cytotoxicity against human KM12 cells assessed as cell growth at 10 uM; details: read-out: Activity; method in brief: as §1
SW-620 = test: Cytotoxicity against human SW620 cells assessed as cell growth at 10 uM; details: read-out: Activity; method in brief: as §1
SF-268 = test: Cytotoxicity against human SF268 cells assessed as cell growth at 10 uM; details: read-out: Activity; method in brief: as §1
SF-295 = test: Cytotoxicity against human SF295 cells assessed as cell growth at 10 uM; details: read-out: Activity; method in brief: as §1

Work on `COc1cc(C)cc(-c2nn(CC#N)cc2-c2ccnc(-c3ccc(C(C)=O)cc3)c2)c1` yielded a growth at 10 µM (SF-539) of 81.9%, a growth at 10 µM (SNB-19) of 92.2% and a growth at 10 µM (SNB-75) of 46.4%. For the same molecule, the growth at 10 µM (U-251) was 91.8%, the growth at 10 µM (LOX IMVI) was 78.1% and the growth at 10 µM (Malme-3M) was 139%. The growth at 10 µM (M14) was 103%, the growth at 10 µM (MDA-MB-435) was 70% and the growth at 10 µM (SK-MEL-2) was 89.1%. The growth at 10 µM (SK-MEL-28) was 75.4%, the growth at 10 µM (SK-MEL-5) was 39.7% and the growth at 10 µM (UACC-257) was 82.7%. For the same molecule, the growth at 10 µM (UACC-62) was 64.6%, the growth at 10 µM (IGROV-1) was 101% and the growth at 10 µM (OVCAR-3) was 108%. It also gave a growth at 10 µM (OVCAR-4) of 58.6%, a growth at 10 µM (OVCAR-5) of 108% and a growth at 10 µM (OVCAR-8) of 80.6%. For the same molecule, the growth at 10 µM (NCI/ADR-RES) was 73.8%, the growth at 10 µM (SK-OV-3) was 89% and the growth at 10 µM (786-0) was 93.9%. For the same molecule, the growth at 10 µM (A498) was 93%, the growth at 10 µM (ACHN) was 73.8% and the growth at 10 µM (CAKI-1) was 87.2%. For the same molecule, the growth at 10 µM (RXF 393) was 78.9%, the growth at 10 µM (SN12C) was 83.6% and the growth at 10 µM (TK-10) was 95.2%. For the same molecule, the growth at 10 µM (UO-31) was 79.1%, the growth at 10 µM (PC-3) was 82.9% and the growth at 10 µM (DU-145) was 113%. It also gave a growth at 10 µM (MCF7) of 27.6%, a growth at 10 µM (MDA-MB-231) of 73.8% and a growth at 10 µM [1] of 83.8%. The growth at 10 µM (BT-549) was 93.5%, the growth at 10 µM (T47D) was 33.5% and the growth at 10 µM (MDA-MB-468) was 11.3%. It also gave an inhibition of growth at 10 µM [2] of 18.2%, a growth at 10 µM (CCRF-CEM) of 92.6% and a growth at 10 µM (HL-60(TB)) of 98.3%. The growth at 10 µM (K562) was 70.6%, the growth at 10 µM (MOLT-4) was 75.8% and the growth at 10 µM [3] was 82.9%. It also gave a growth at 10 µM (SR) of 78.4%, a growth at 10 µM (A549) of 67.1% and a growth at 10 µM (EKVX) of 104%. For the same molecule, the growth at 10 µM (HOP-62) was 94.4%, the growth at 10 µM (HOP-92) was 81.7% and the growth at 10 µM (NCI-H226) was 78.3%. The growth at 10 µM (NCI-H23) was 78.9%, the growth at 10 µM (NCI-H322M) was 102% and the growth at 10 µM (NCI-H460) was 106%. It also gave a growth at 10 µM (NCI-H522) of 66.6%, a growth at 10 µM (COLO 205) of 66.8% and a growth at 10 µM (HCC 2998) of 76.8%. For the same molecule, the growth at 10 µM (HCT-116) was 76.6%, the growth at 10 µM (HCT-15) was 68.7% and the growth at 10 µM (HT-29) was 79%. For the same molecule, the growth at 10 µM (KM12) was 87.9%, the growth at 10 µM (SW-620) was 94.7% and the growth at 10 µM (SF-268) was 110%. It also gave a growth at 10 µM (SF-295) of 103%.
